Assay outcomes: PubChem, Broad Institute
This is a sample that favours compounds with a hit; in the whole collection about 5.9% have one here.
IDH1 mut inh = inhibitors of IDH1 R132H reductase, primary screen, biochemical, plate reader, single point; AID 624101, 2012; hit rate 0.18% among 70,000; inhibition, % at 10 µM; diaphorase/resazurin fluorescence, 60 min; in the data active = inhibition above about 34%; inconclusive = no clear call, values can overlap the other calls; inactive = below about 11%
Target sequence (O75874 whole entry R132H): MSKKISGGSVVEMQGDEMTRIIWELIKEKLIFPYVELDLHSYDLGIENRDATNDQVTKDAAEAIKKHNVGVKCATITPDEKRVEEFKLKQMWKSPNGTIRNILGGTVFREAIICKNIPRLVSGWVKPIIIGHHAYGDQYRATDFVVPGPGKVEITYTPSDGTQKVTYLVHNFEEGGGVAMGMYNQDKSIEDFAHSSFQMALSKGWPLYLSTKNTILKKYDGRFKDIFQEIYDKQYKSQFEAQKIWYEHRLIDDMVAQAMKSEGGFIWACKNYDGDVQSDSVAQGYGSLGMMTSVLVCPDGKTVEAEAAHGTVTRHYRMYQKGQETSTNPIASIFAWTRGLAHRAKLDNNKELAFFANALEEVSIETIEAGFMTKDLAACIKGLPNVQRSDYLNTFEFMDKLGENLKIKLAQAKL
GASC1 inh = inhibitors of GASC-1 (KDM4C) histone demethylase, primary screen, biochemical, single concentration HTS. AID 720574, 2013. hit rate 0.15% among 96,000. inhibition, % at 12.5 µM. GST-KDM4C 2-372, H3K9me3 peptide, LANCE TR-FRET;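 active = mean replicate inhibition above about 25%, with at least 55% of replicates also reaching it, limit read from the data, passing the limit was not always enough; inconclusive = only one of those two conditions met; inactive = neither condition met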
Target sequence (Q9H3R0 2-372 limits assumed): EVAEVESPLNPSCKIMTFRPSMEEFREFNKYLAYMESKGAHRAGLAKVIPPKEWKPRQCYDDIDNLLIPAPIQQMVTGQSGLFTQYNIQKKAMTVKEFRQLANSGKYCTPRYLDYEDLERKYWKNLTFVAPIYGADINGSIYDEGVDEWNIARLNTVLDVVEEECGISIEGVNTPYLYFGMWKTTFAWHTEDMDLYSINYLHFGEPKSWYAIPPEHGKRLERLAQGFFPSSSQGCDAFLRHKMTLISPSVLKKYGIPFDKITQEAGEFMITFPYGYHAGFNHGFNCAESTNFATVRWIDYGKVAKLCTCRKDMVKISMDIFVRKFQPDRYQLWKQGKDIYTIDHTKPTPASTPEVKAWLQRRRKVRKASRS
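System – N-terminal GST-fused human GASC-1 (KDM4C) fragment, residues 2-372 · Input – enzyme final amount 10 nM · Technique – LANCE TR-FRET, Eu antibody, ULight-streptavidin, EDTA, ex 340 nm, em 618/671 nm · Medium – HEPES buffer, pH 7.5, plus ascorbate · Incubation – enzyme reaction 30 min, then detection 60 min, both room temperature · Reagent – H3K9me3 peptide with Fe(II)/2OG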
Pf Dd2 growth = P. falciparum Dd2 growth inhibitors, primary screen, SYBR Green fluorescence, single dose replicates. 72 h; hits give low values. hit rate 2.3% among 94,000. activity change, % at 10 µM; in the data active = activity change below about -80%; inconclusive = no clear call, values can overlap the other calls
T cruzi growth-1 = T. cruzi intracellular proliferation inhibitors, primary screen, cell-based, beta-gal Tulahuen parasites, NIH3T3 host, luminescence; T. cruzi beta-gal in NIH3T3, GalScreen luminescence, 90 h; inhibition, % at 8.34 µM; hit rate 5.9% among 77,000;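 active = mean inhibition above about 93%, with at least 55% of replicates each passing it, limit read from the data, passing the limit was not always enough; inconclusive = only one of those two conditions holds; inactive = neither condition holds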
T cruzi growth-2 = T. cruzi intracellular proliferation inhibitors, confirmation, cell-based, NIH3T3 host, beta-gal parasite, luminescence, cherry-pick; shares compounds with T cruzi growth-1; T. cruzi beta-gal in NIH3T3, GalScreen luminescence, 90 h; inhibition, % at 8.35 µM; hit rate 72% among 5,600; AID 651739, 2012;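 active = mean replicate inhibition above about 95% and at least 55% of replicates individually reaching it, limit read from the data; inconclusive = only one of the two criteria is met; inactive = neither criterion is met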
T cruzi growth-3 = inhibitors of intracellular T. cruzi replication, confirmation, NIH3T3 host cells, beta-gal parasites, cherry-pick, set 2. shares compounds with T cruzi growth-1. T. cruzi beta-gal in NIH3T3, GalScreen luminescence, 90 h. inhibition, % at 2.09 µM. hit rate 21% among 5,600. AID 651740, 2012;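 active = mean inhibition above about 95%, with at least 55% of replicates also reaching it, limit read from the data; inconclusive = meets just one of the two conditions; inactive = meets neither condition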
3T3 cytotox = cytotoxicity in mouse NIH/3T3 fibroblasts, confirmation, cytotoxicity control for T. cruzi proliferation inhibitor project, cell-based, cherry-pick, single point; shares compounds with T cruzi growth-1; NIH/3T3 viability, CellTiter-Glo ATP luminescence, 90 h; cytotoxicity (signal decrease), % at 8.35 µM; hit rate 14% among 5,600;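 active = mean signal decrease across replicates above about 35% based on untreated-well scatter, with enough replicates individually passing, limit read from the data; inconclusive = no rule stated though some were filed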
NIH3T3 tox 2 = NIH/3T3 fibroblast cytotoxicity, confirmation, cytotoxicity control, cell-based, cherry-pick, single point, set 2 | shares compounds with T cruzi growth-1 | NIH/3T3 viability, CellTiter-Glo ATP luminescence, 90 h | inhibition, % at 24.9 µM | hit rate 56% among 5,600 | AID 651744, 2012;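 active = mean loss of cell viability signal at or above a set limit, and enough replicates individually reaching it; inconclusive = meets only the mean limit or only the replicate share; inactive = meets neither condition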
Of the large screens only hits and unclear results are named; the others gave an inactive call (follow-up assays come after a bar, where shown).

O=C(c1ccccn1)N1CC[C@@H]2[C@@H](CO)Nc3ccc(-c4ccccc4)cc3[C@@H]21	T cruzi growth-1 105 (no result: IDH1 mut inh) | T cruzi growth-2 101 | T cruzi growth-3 inactive | 3T3 cytotox inactive | NIH3T3 tox 2 inactive
CCCC#Cc1ccc([C@H]2[C@H](CO)N3CCCCN(CC4CC4)C[C@@H]23)cc1	T cruzi growth-1 98 (no result: IDH1 mut inh, GASC1 inh) | T cruzi growth-2 109 | T cruzi growth-3 inactive | 3T3 cytotox inconclusive | NIH3T3 tox 2 105
C[C@H]1CN([C@@H](C)CO)C(=O)c2cccc(NC(=O)Nc3ccc(C(F)(F)F)cc3)c2O[C@H]1CN(C)Cc1ccc(Oc2ccccc2)cc1	none
COc1cccc(S(=O)(=O)N(C)C[C@H]2Oc3ncc(C#CC(C)C)cc3C(=O)N([C@@H](C)CO)C[C@H]2C)c1	T cruzi growth-1 109.2 | T cruzi growth-2 inactive | T cruzi growth-3 inactive | 3T3 cytotox inactive | NIH3T3 tox 2 49.0
O=C(NC[C@@H]1[C@@H](c2ccccc2)[C@@H](CO)N1C(=O)Cc1cccnc1)C1CC1	T cruzi growth-1 100 (no result: IDH1 mut inh) | T cruzi growth-2 inactive | T cruzi growth-3 inactive | 3T3 cytotox inactive | NIH3T3 tox 2 inactive
C[C@@H]1CCCCO[C@@H](CN(C)Cc2ccc(C(=O)O)cc2)[C@@H](C)CN([C@H](C)CO)C(=O)c2cc(NC(=O)C3CCCCC3)ccc2O1	none
O=C(C[C@H]1CC[C@H]2[C@@H](COC[C@@H](O)CN2Cc2cccc(-c3ccncc3)c2)O1)N1CCCCC1	T cruzi growth-1 109 (no result: IDH1 mut inh) | T cruzi growth-2 inactive | T cruzi growth-3 inactive | 3T3 cytotox inactive | NIH3T3 tox 2 inactive
COCC(=O)Nc1ccc2c(c1)[C@H]1C[C@@H](CC(=O)NCc3ccc4c(c3)OCO4)O[C@@H](CO)[C@H]1O2	none
C/C=C/c1ccc2c(c1)O[C@@H](CN(C)Cc1cncnc1)[C@H](C)CN([C@H](C)CO)S2(=O)=O	none (no result: T cruzi growth-1)
C[C@H](NC(=O)C[C@H]1CC[C@@H]2[C@H](COC[C@H](O)CN2C(=O)Nc2cc(Cl)cc(Cl)c2)O1)c1ccccc1	none (no result: IDH1 mut inh)
COc1ccc(S(=O)(=O)N[C@@H]2C=C[C@@H](CC(=O)N3CCC(Cc4ccccc4)CC3)O[C@H]2CO)cc1	T cruzi growth-1 inconclusive | T cruzi growth-2 inactive | T cruzi growth-3 inactive | 3T3 cytotox inactive | NIH3T3 tox 2 32
CCN(C[C@H]1N[C@H](CO)[C@H]1c1ccc(C2=CCCC2)cc1)C(=O)c1ccncc1	T cruzi growth-1 104 (no result: IDH1 mut inh) | T cruzi growth-2 inactive | T cruzi growth-3 inactive | 3T3 cytotox inactive | NIH3T3 tox 2 inactive
COc1ccc(CN(C)C[C@H]2OCCCC[C@@H](C)Oc3ccc(NC(=O)Nc4ccc(OC)cc4)cc3C(=O)N([C@@H](C)CO)C[C@H]2C)cc1	T cruzi growth-1 104.5 | T cruzi growth-2 103.3 | T cruzi growth-3 inactive | 3T3 cytotox inactive | NIH3T3 tox 2 105.7
C/C=C/c1cnc2c(c1)C(=O)N([C@@H](C)CO)C[C@@H](C)[C@@H](CN(C)Cc1ccccc1F)O2	none (no result: T cruzi growth-1)
CO[C@@H]1CN(C)C(=O)c2cc(NC(=O)Nc3cccc(F)c3)ccc2OC[C@@H](C)N(C)C[C@@H]1C	none
Cc1ccc(S(=O)(=O)N(C)C[C@H]2OCCCC[C@H](C)Oc3ccc(NC(=O)c4ccccc4)cc3C(=O)N([C@@H](C)CO)C[C@@H]2C)cc1	Pf Dd2 growth -82, T cruzi growth-1 104 | T cruzi growth-2 106 | T cruzi growth-3 inactive | 3T3 cytotox inactive | NIH3T3 tox 2 inactive
COc1ccccc1NC(=O)N1CCCCN2[C@H](CO)[C@H](c3ccc(-c4cccc(F)c4)cc3)[C@@H]2C1	T cruzi growth-1 114.5 (no result: IDH1 mut inh) | T cruzi growth-2 101.2 | T cruzi growth-3 109.5 | 3T3 cytotox inactive | NIH3T3 tox 2 37.2
COc1ccc(CN(C)C[C@H]2Oc3c(NC(=O)Nc4ccc(OC)cc4)cccc3C(=O)N([C@@H](C)CO)C[C@H]2C)cc1	none
C[C@H]1CN([C@@H](C)CO)S(=O)(=O)c2ccc(C#CC3CC3)cc2O[C@H]1CN(C)C(=O)c1ccncc1	T cruzi growth-1 110 | T cruzi growth-2 96 | T cruzi growth-3 inactive | 3T3 cytotox inactive | NIH3T3 tox 2 30
Cc1ccc(S(=O)(=O)N2C[C@H](O)COC[C@H]3O[C@@H](CC(=O)NCC4CCCCC4)CC[C@@H]32)cc1	none (no result: IDH1 mut inh)
COc1ccc(CN(C)C[C@H]2OCCCC[C@H](C)Oc3ccc(NC(=O)Nc4cccc5ccccc45)cc3C(=O)N([C@H](C)CO)C[C@H]2C)cc1	Pf Dd2 growth -89.9, T cruzi growth-1 inconclusive | T cruzi growth-2 98.2 | T cruzi growth-3 106.2 | 3T3 cytotox inactive | NIH3T3 tox 2 55.4
COc1ccc2c3c([nH]c2c1)[C@@H](CO)N(Cc1nccs1)CC31CN(Cc2nccs2)C1	none (no result: IDH1 mut inh, T cruzi growth-1)
O=C(c1ccccc1)N1CC[C@H]2[C@H](CO)Nc3ccc(C#Cc4cccc(F)c4)cc3[C@H]21	T cruzi growth-1 122 (no result: IDH1 mut inh) | T cruzi growth-2 112 | T cruzi growth-3 inactive | 3T3 cytotox inactive | NIH3T3 tox 2 39
COCC(=O)N1CCCCN2[C@H](CO)[C@H](c3ccc(C#Cc4cccnc4)cc3)[C@H]2C1	none (no result: IDH1 mut inh)
O=C(c1ccc(F)cc1)N1CCCCN2[C@H](C1)[C@H](c1ccc(/C=C/c3ccccc3)cc1)[C@@H]2CO	T cruzi growth-1 inconclusive (no result: IDH1 mut inh) | T cruzi growth-2 inconclusive | T cruzi growth-3 inactive | 3T3 cytotox inactive | NIH3T3 tox 2 103
C[C@H]1CN([C@@H](C)CO)C(=O)c2cc(C#CCc3ccccc3)cnc2O[C@H]1CN(C)Cc1cccc(F)c1	none
COc1ccccc1CNC(=O)C[C@@H]1C[C@H]2c3cc(NC(=O)Nc4ccc(C(F)(F)F)cc4)ccc3O[C@H]2[C@H](CO)O1	none
CCCC#Cc1ccc2c(c1)O[C@@H](CN(C)C(=O)Nc1ccc(OC)cc1)[C@H](C)CN([C@@H](C)CO)S2(=O)=O	none (no result: IDH1 mut inh)
COCC(=O)N1[C@H](C#N)[C@H](c2ccccc2)[C@H]1CO	none (no result: IDH1 mut inh)
O=C(c1ccccn1)N1CC[C@@H]2[C@H]1c1cc(-c3ccc(F)cc3)ccc1N[C@@H]2CO	T cruzi growth-1 105 (no result: IDH1 mut inh) | T cruzi growth-2 107 | T cruzi growth-3 inactive | 3T3 cytotox inactive | NIH3T3 tox 2 30
